Laboratory results reported in ChEMBL document CHEMBL1828530, “Quinonoid and phenazine compounds: synthesis and evaluation against H37Rv, rifampicin and isoniazid-resistance strains of Mycobacterium tuberculosis” (Eur J Med Chem, 2011).
In brackets after ≈: the same amount, converted by molar mass.

Tests used:
[1] = system: Mycobacterium tuberculosis; assay: Antitubercular activity against Mycobacterium tuberculosis H37Rv after 9 days by resazurin reduction assay; type: functional; conditions: 216 h
PBMC = assay: Cytotoxicity against human PBMC after 72 hrs by Alamar blue assay; type: cell-based
Outline: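 Human peripheral blood mononuclear cells; compounds (0.048–25) in DMSO (0.1%) added 24 h after plating, then 72 h exposure. Alamar Blue absorbance read at 570 and 595 nm, medium-alone blank subtracted at each wavelength; effect expressed as percentage of control absorbance; IC50 derived.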

Compound | MIC [1] [µM] | IC50 (PBMC) [µM]
CC(C)CCC1=C(O)C(=O)c2ccccc2C1=O | 205 (≈ 50.1 µg/mL) | > 102
CC(C)CC1=C(O)C(=O)c2ccccc2C1=O | 217 (≈ 50.1 µg/mL) | 93.5
CC(C)CC1=C(O)C(=O)C2=C(CCCC2)C1=O | 107 (≈ 25 µg/mL) | 64.2
CCCC1=C(O)C(=O)c2ccccc2C1=O | 462 (≈ 100 µg/mL) | 97.8
CCCC1=C(O)C(=O)C2=C(CCCC2)C1=O | 227 (≈ 50 µg/mL) | 89.1
CC(C)=CCC1=C(OC2(CC=C(C)C)C(=O)c3ccccc3-c3nc4ccccc4nc32)C(=O)c2ccccc2C1=O (centres undefined) | > 180 | > 45.1
CC(C)CCc1c2[nH]c3ccccc3nc-2c2ccccc2c1=O | 19.8 (≈ 6.26 µg/mL) | 45.1
CC(C)CCc1c2[nH]c3ccccc3nc-2c2c(c1=O)CCCC2 | 9.75 (≈ 3.12 µg/mL) | > 78
CC(C)CCC1=C(OC2(CCC(C)C)C(=O)c3ccccc3-c3nc4ccccc4nc32)C(=O)c2ccccc2C1=O (centres undefined) | > 179 | > 44.7
CC(C)CCC1=C(OC2(CCC(C)C)C(=O)C3=C(CCCC3)c3nc4ccccc4nc32)C(=O)C2=C(CCCC2)C1=O (centres undefined) | 176 (≈ 100 µg/mL) | > 44.9
CC(C)=Cc1c2[nH]c3ccccc3nc-2c2ccccc2c1=O | 83.3 (≈ 25 µg/mL) | 62
CC(C)Cc1c2[nH]c3ccccc3nc-2c2ccccc2c1=O | > 331 | > 82.7
CC(C)Cc1c2[nH]c3ccccc3nc-2c2c(c1=O)CCCC2 | > 327 | > 81.6
CC(C)CC1=C(OC2(CC(C)C)C(=O)c3ccccc3-c3nc4ccccc4nc32)C(=O)c2ccccc2C1=O (centres undefined) | > 188 | > 47.1
CC(C)CC1=C(OC2(CC(C)C)C(=O)C3=C(CCCC3)c3nc4ccccc4nc32)C(=O)C2=C(CCCC2)C1=O (centres undefined) | 92.8 (≈ 50 µg/mL) | > 46.4
C=CCC1=C(O)C(=O)c2ccccc2C1=O | 467 (≈ 100 µg/mL) | > 117
C=CCc1c2[nH]c3ccccc3nc-2c2ccccc2c1=O | 87.4 (≈ 25 µg/mL) | 64.3
CCCc1c2[nH]c3ccccc3nc-2c2c(c1=O)CCCC2 |  | > 85.5
C=CCC1=C(OC2(CC=C)C(=O)c3ccccc3-c3nc4ccccc4nc32)C(=O)c2ccccc2C1=O (centres undefined) | > 201 | > 50.1
CCCC1=C(OC2(CCC)C(=O)c3ccccc3-c3nc4ccccc4nc32)C(=O)c2ccccc2C1=O (centres undefined) | > 199 | > 49.7
CCCC1=C(OC2(CCC)C(=O)C3=C(CCCC3)c3nc4ccccc4nc32)C(=O)C2=C(CCCC2)C1=O (centres undefined) | > 196 | > 49
CC(C)CCC1=C(O)C(=O)C2=C(CCCC2)C1=O | 101 (≈ 25 µg/mL) | 81.3
CC(C)=CC1=C(O)C(=O)c2ccccc2C1=O | 219 (≈ 50.1 µg/mL) | > 110
NNC(=O)c1ccncc1 [ISONIAZID] | 0.145 (≈ 0.0199 µg/mL) | 
CC(C)=CCC1=C(O)C(=O)c2ccccc2C1=O [LAPACHOL] | 207 (≈ 50.1 µg/mL) | > 103
CO[C@H]1/C=C/O[C@@]2(C)Oc3c(C)c(O)c4c(O)c(c(/C=N/N5CCN(C)CC5)c(O)c4c3C2=O)NC(=O)/C(C)=C\C=C\[C@H](C)[C@H](O)[C@@H](C)[C@@H](O)[C@@H](C)[C@H](OC(C)=O)[C@@H]1C [RIFAMPIN] | 0.12 (≈ 0.0988 µg/mL) | 
